Data as given in ChEMBL document CHEMBL3526116, “Toxicological evaluation of acyl glucuronides of nonsteroidal anti-inflammatory drugs using human embryonic kidney 293 cells stably expressing human UDP-glucuronosyltransferase and human hepatocytes” (Drug Metab Dispos, 2011).

How the values were obtained:
[1] = tested on: HEK293; assay: Cytotoxicity against HEK293 cells expressing UGT1A3 assessed as decrease in cell viability at 1 mM measured at 24 hrs by MTT assay; assay type: ADME, cell-based; conditions: human, hek293, 24 h, 1000 µM
[2] = tested on: Hepatocyte; assay: Drug level in human hepatocytes assessed per 2 x 10^5 cells treated with ibuprofen at 1 mM measured at 6 hrs by LC-MS/MS analysis in absence of acyl glucuronidation inhibitor (-)-borneol; assay type: ADME, cell-based; conditions: 1000 µM
[3] = Drug level in cell culture medium treated with ibuprofen at 1 mM measured at 6 hrs by LC-MS/MS analysis in absence of acyl glucuronidation inhibitor (-)-borneol; assay type: physicochemical; conditions: 1000 µM
[4] = Drug level in cell culture medium treated with ibuprofen at 1 mM measured at 6 hrs by LC-MS/MS analysis in presence of acyl glucuronidation inhibitor (-)-borneol; assay type: physicochemical; conditions: 1000 µM
[5] = tested on: Nucleic Acid; assay: Ratio of drug level in human hepatocytes to HEK293 cells expressing UGT1A3 treated with ibuprofen at 1 mM; assay type: ADME, cell-based, Hepatocyte; conditions: 1000 µM
How it was run: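 Acyl glucuronide in cell fraction (pmol/2 x 10^5 cells) by LC-MS/MS after 6 h exposure in human hepatocytes without (-)-borneol, set against HEK/UGT1A3 cells (2 x 10^5 cells/well, DMEM with 0.5% FBS) exposed to the same drug level; cells pelleted at 3000 x g, resuspended in PBS, extracted with methanol/acetic acid.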

[6] = biological target: T1, UDP-glucuronosyltransferase 1A3 (Homo sapiens, UniProt P35503); assay: Activity of human UGT1A3 expressed in HEK293 cells assessed as enzyme-mediated compound formation per 2 x 10^5 cells treated with ibuprofen at 1 mM measured at 24 hrs by LC-MS/MS analysis; assay type: ADME, cell-based; conditions: hek293, 24 h, 1000 µM
T1 sequence (P35503 whole entry): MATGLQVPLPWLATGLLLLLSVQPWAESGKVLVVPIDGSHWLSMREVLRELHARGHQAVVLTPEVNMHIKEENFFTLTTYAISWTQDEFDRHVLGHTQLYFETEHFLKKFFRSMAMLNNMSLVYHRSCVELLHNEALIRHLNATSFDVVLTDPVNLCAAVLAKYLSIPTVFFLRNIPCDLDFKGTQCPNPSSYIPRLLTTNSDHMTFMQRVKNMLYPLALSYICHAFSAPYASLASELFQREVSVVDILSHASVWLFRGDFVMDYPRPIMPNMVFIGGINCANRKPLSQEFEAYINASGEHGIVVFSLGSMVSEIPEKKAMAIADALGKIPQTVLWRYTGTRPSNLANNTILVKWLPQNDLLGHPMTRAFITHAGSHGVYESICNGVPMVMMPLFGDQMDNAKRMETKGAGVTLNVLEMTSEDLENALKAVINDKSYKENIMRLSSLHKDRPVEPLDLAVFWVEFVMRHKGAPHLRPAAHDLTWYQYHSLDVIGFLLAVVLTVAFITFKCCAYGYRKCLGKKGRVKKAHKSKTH
How it was run: (§1)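 HEK293 stably expressing human UGT1A3 (G418-selected), 2 x 10^5 cells/well in 1 mL DMEM with 0.5% FBS, exposed immediately to drug for 6, 12 or 24 h; DMSO ≤0.1% final. Cells and medium separated by centrifugation, cell fraction resuspended in PBS; aliquots mixed 1:1 with methanol/acetic acid (100:1), spun, supernatant analysed by LC-MS/MS. Triplicate determinations, mean ± SD.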

[7] = biological target: T1, UDP-glucuronosyltransferase 1A3; assay: Activity of human UGT1A3 expressed in HEK293 cells assessed as enzyme-mediated compound formation in cell culture medium treated with ibuprofen at 1 mM measured at 6 to 24 hrs by LC-MS/MS analysis; assay type: ADME, cell-based; conditions: hek293, 1000 µM; how it was run: as §1
[8] = biological target: T1, UDP-glucuronosyltransferase 1A3; assay: Activity of human UGT1A3 expressed in HEK293 cells assessed as enzyme-mediated compound formation in cell culture medium treated with ibuprofen at 1 mM by LC-MS/MS analysis; assay type: ADME, cell-based; conditions: hek293, 1000 µM, TDE = time-dependent effect; how it was run: as §1
[9] = tested on: Hepatocyte; assay: Drug level in human hepatocytes assessed per 2 x 10^5 cells treated with ibuprofen at 1 mM measured at 6 hrs by LC-MS/MS analysis in presence of acyl glucuronidation inhibitor (-)-borneol; assay type: ADME, cell-based; conditions: 1000 µM
[10] = tested on: HEK293; assay: Cytotoxicity against HEK293 cells expressing UGT1A4 assessed as decrease in cell viability at 1 mM measured at 24 hrs by MTT assay; assay type: ADME, cell-based; conditions: human, hek293, 24 h, 1000 µM
[11] = tested on: HEK293; assay: Cytotoxicity against HEK293 cells expressing UGT assessed as decrease in cell viability at 1 mM measured up to 72 hrs by MTT assay; assay type: ADME, cell-based; conditions: human, hek293, 72 h, 1000 µM
How it was run: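 Mock and UGT1A3/UGT1A4 stable HEK293 cells given drug for up to 72 h; viability measured by WST-8-based MTT assay.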

[12] = tested on: HEK293; assay: Genotoxicity in HEK293 cells expressing UGT1A3 assessed as DNA strand breaks at 1 mM after 24 hrs by comet assay; assay type: toxicity, cell-based; conditions: human, hek293, 24 h, 1000 µM
How it was run: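 Alkaline comet assay: HEK/UGT1A3 cells seeded 24 h before, treated 24 h in DMEM with 0.5% FBS (vehicle 0.1% DMSO; MMS 0.1 mM positive control). Cells embedded in LMP agarose, lysed 1 h at 4°C at pH 10, unwound 30 min in NaOH/EDTA, electrophoresed 300 mA 20 min, ethidium-stained; tail moment scored on 150-180 comets over >3 experiments, median (IQR).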

[13] = tested on: HEK293; assay: Genotoxicity in HEK293 cells expressing UGT1A3 assessed as DNA strand breaks at 0.1 mM after 24 hrs by comet assay; assay type: toxicity, cell-based; conditions: human, hek293, 24 h, 100 µM
How it was run: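 HEK293 cells stably expressing UGT1A3, seeded 24 h before treatment and exposed 24 h in 0.5% FBS DMEM (vehicle 0.1% DMSO). Alkaline comet assay: low-melting agarose embedding, lysis pH 10 for 1 h at 4°C, 30 min unwinding in NaOH/EDTA, electrophoresis 300 mA for 20 min, ethidium bromide stain. Tail extent moment scored on 150-180 cells over more than 3 experiments, median (IQR).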

Q: With COc1c(C)c2c(c(O)c1C/C=C(\C)CCC(=O)O)C(=O)OC2 [MYCOPHENOLIC ACID] as the compound, how does the Activity [1] read?
A: Non-toxic

Q: Which Drug metabolism [2] does the source give for CC(C)Cc1ccc(C(C)C(=O)O[C@@H]2O[C@H](C(=O)O)[C@@H](O)[C@H](O)[C@H]2O)cc1 (stereo partly drawn) here?
A: 27.7 pmol

Q: What about the Drug metabolism [3] of the same compound?
A: 1156.7 pmol/mL

Q: What about the Drug metabolism [4] of the same compound?
A: 126.5 pmol/mL

Q: And the Ratio [5]?
A: 6

Q: And the Drug metabolism [6]?
A: 7.2 pmol

Q: And the Drug metabolism [7]?
A: 114.7 pmol/mL

Q: And the Drug metabolism [8]?
A: tde

Q: And the Drug metabolism [9]?
A: 3.5 pmol

Q: Which results are given for CC(C)(Oc1ccc(Cl)cc1)C(=O)O [CLOFIBRIC ACID]?
A: Activity [10]: Non-toxic; Activity [11]: Non-toxic; Activity [12]: Toxic; Activity [1]: Non-toxic

Q: For O=C(O)c1cccnc1Nc1cccc(C(F)(F)F)c1 [NIFLUMIC ACID], which Activity [1] is on record?
A: Non-toxic

Q: For CC1=C(CC(=O)O)c2cc(F)ccc2/C1=C\c1ccc([S+](C)[O-])cc1 (stereo not drawn), which Activity [1] is on record?
A: Non-toxic

Q: For NS(=O)(=O)c1cc(C(=O)O)c(NCc2ccco2)cc1Cl [FUROSEMIDE], which Activity [1] is on record?
A: Non-toxic

Q: Which Activity [13] does the source give for COS(C)(=O)=O [METHANESULFONIC ACID METHYL ESTER] here?
A: Toxic

Q: Which Activity [1] does the source give for CC(C(=O)O)c1ccc(-c2ccccc2)c(F)c1 (stereo not drawn) [FLURBIPROFEN] here?
A: Non-toxic
